Jurkat tox 60K: cytotoxicity toward Jurkat cells. Jurkat E6.1 viability, ATP luminescence, 48 h. inhibition, % at 4 µM. 56,000 compounds, 1.2% hits. AID 463;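 active means inhibition above the mean inhibition of all tested compounds plus 3 SD, cut at about 28% in these data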
H69AR growth 86K: blocks growth of human H69AR lung tumor cells | AID 598 | viability, % at 10 µM | 85,000 compounds, 6% hits | H69AR lung tumor viability, ATP luminescence, 72 h; hits give low values;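 active means viability at or below 40%; inactive means viability above 40%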;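 further: multidrug resistant small cell line overexpressing MRP-1 efflux transporter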
Ecoli tolC: blocks growth of E. coli BW25113 tolC mutant. OD615. growth inhibition, % at 10 µM (by protocol). 65,000 compounds, 2.2% hits. AID 573;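 active means growth inhibition at or above a cutoff equal to the mean over every tested compound plus 3 SD, cut at about 60% in these data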;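 further: growth measured after 20 h incubation at 37 °C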
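Signal: optical density read at 615 nm; Assay system: E. coli ΔtolC::kan strain BW25113; Times: 20 h incubation with compound, 37 °C; Dosing: 10 µM final, single dose.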
Ecoli WT expand: blocks growth of wild type E. coli BW25113 | OD600 absorbance | growth inhibition, % at 100 µM | 98,000 compounds, 0.15% hits | AID 710;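 active means growth inhibition above about 50% at one test dose, limit read from the data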;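 further: growth measured after 20 h incubation at 37 °C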
HUVEC inhibit: human endothelial cell proliferation inhibition | HUVEC proliferation, CellTiter-Glo luminescence, 72 h; hits give low values | viability, % at 10 µM (by protocol) | 86,000 compounds, 1.1% hits | AID 648;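 active means viability at or below 30%; inactive means viability above 30%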
Fibroblast inh: blocks proliferation of human lung fibroblasts. LL 47 human lung fibroblast viability, ATP luminescence; hits give low values. viability, % at 10 µM. 85,000 compounds, 1.1% hits;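 active means viability at or below 50% in the single dose screen; inactive means viability above 50%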;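 further: compound exposure lasted 72 h before the ATP readout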
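Material: human lung fibroblast line LL 47, low passage; Evaluation: viability percentage against median untreated-cell control; Buffer or medium: 15% FBS in IMEM; Incubation: 72 h compound exposure at 37 °C after overnight plating; Dosing: 0.1% DMSO in all compound wells; Measured by: CellTiter-Glo luminescence.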
Hits are given with their value; n = inactive; x = no result shown; ! = not confirmed by another sample. Compounds with a hit are over-represented: about 6.4% of the library has one in this group of screens.

SMILES	Jurkat tox 60K	H69AR growth 86K	Ecoli tolC	Ecoli WT expand	HUVEC inhibit	Fibroblast inh
FC(F)(F)c1ccc2c(c1)N(CCCN1CCN(CCCl)CC1)c1ccccc1S2	x	1.4	x	n	n	n
COC(=O)C[C@]1(C(=O)OC)CN(C#N)N(c2ccc(Cl)cc2)C12c1ccccc1-c1ccccc12	x	0.6	x	x	2.4	5.2
CSc1ccc(C(=O)C(C)(C)N2CCOCC2)cc1	n	n	n	n	n	n
CCOC(=O)c1c(C)n(Cc2ccccc2)c2ccc(OCC(O)CN3C(=O)CNC3=O)cc12 (centres undefined)	n	27	n	n	n	n
COC(=O)[C@@H]1[C@@H](C(=O)OC)C2(c3ccccc3-c3ccccc32)N(c2ccc(Cl)cc2)N1C#N	x	0.7	x	x	2.7	3.3
COC(=O)C(O)(c1ccc2c(c1)CCCN2)C(F)(F)F (centres undefined)	n	n	n	n	n	n
C=CCn1c(O)c(C(C)=NCc2cc(OC)cc(OC)c2)c(=O)[nH]c1=O	37	38	n	n	26	48
CCc1cc2c(s1)NC(=O)CN=C2c1cccs1	n	23	n	n	n	n
CCCS(=O)(=O)N1CCC(C(=O)N2CCC3(CC2)OCCO3)CC1	n	n	n	n	n	42
CCN(CC)c1ccc(N=Cc2c(O)n(CCC3=CCCCC3)c(=O)[nH]c2=O)cc1	n	17	n	n	n	n
CCOP(=O)(C#CC(C)(C)C)C(O)(c1ccccc1)C(F)(F)F (centres undefined)	n	n	n	n	n	n
COCCOC(=O)C1=C(N)Oc2c(c(=O)oc3ccccc23)C1c1ccncc1 (centres undefined)	n	n	n	n	n	n
c1ccc2cc3cc4ccccc4cc3cc2c1	x	n	x	x	n	n
c1ccc(C2=NP(N3CCOCC3)(N3CCOCC3)=NC(N3CCOCC3)=N2)cc1	n	n	n	n	n	n
CCC(=NCc1ccc2c(c1)OCO2)c1c(O)n(C2CCCCC2)c(=O)[nH]c1=O	n	n	75	n	n	n
CCS(=O)(=O)N1CCC(C(=O)N2CCC3(CC2)OCCO3)CC1	n	n	n	n	n	n
CCCCn1c(O)c(C=Nc2c(C)n(C)n(-c3ccccc3)c2=O)c(=O)[nH]c1=O	n	n	n	n	n	n
CN(C)C1(c2nnnn2CCOC(=O)Nc2ccc(Cl)cc2)CCCCC1	n	n	100	n	n	n
COc1cc2ccccc2cc1C(=O)Nc1ccc(Cc2ccncc2)cc1	x	x	x	n	x	x
NC(=O)CN1C2CCC1CC(NC(=O)C1CC1)C2 (centres undefined)	n	n	n	n	n	n
CN(C)c1ccc(N=Cc2c(O)n(CCC3=CCCCC3)c(=O)[nH]c2=O)cc1	n	10	n	n	n	n
Cc1cc2c(C(C)C)c(O)c(O)c(C=O)c2c(O)c1-c1c(C)cc2c(C(C)C)c(O)c(O)c(C=O)c2c1O	x	0.6	x	x	3.0	28!
O=C(NC1(C(F)(F)F)Oc2ccc(Cl)cc2O1)N1CCC2(CC1)OCCO2 (centres undefined)	x	32	n	n	n	n
O=C(Cn1cc(C(=O)c2ccccc2F)c2ccccc21)NCc1ccco1	n	n	n	n	n	43
CC1CCCCN1CC(=O)c1ccc2cc[nH]c2c1 (centres undefined)	n	n	n	n	n	n
SMILES	Jurkat tox 60K	H69AR growth 86K	Ecoli tolC	Ecoli WT expand	HUVEC inhibit	Fibroblast inh
Cc1ccc(CCN2CC(C(=O)N3CCC4(CC3)OCCO4)CC2=O)cc1 (centres undefined)	n	n	n	n	n	n
CCCCCCn1c(O)c(C=NC2CCN(Cc3ccccc3)CC2)c(=O)[nH]c1=O	x	n	n	n	n	n
Cc1c(/C=C2/CC3C4CC=C5CC(O)CCC5(C)C4CCC3(C)C2=O)cnn1C (centres undefined)	x	n	x	x	n	n
O=C(NC1(C(F)(F)F)Oc2ccccc2O1)N1CCC2(CC1)OCCO2	x	17	n	x	n	n
Cc1ccc(-n2c(O)c(C=Nc3ccccc3N)c(=O)[nH]c2=O)cc1C	86	13	n	n	n	n
Cc1ccc(-c2nc3ccccc3c(=O)n2-c2nccs2)cc1	x	x	x	n	x	x
CCCCCCn1c(=O)c(C(=O)Nc2c(C)n(C)n(-c3ccccc3)c2=O)c(O)c2ccccc21	n	12	n	x	n	n
Cc1ccnc(-n2c(C)nc3ccccc3c2=O)c1	n	n	n	n	n	n
Cc1c(NC(=O)C(C)OC(=O)Cc2ccccc2)c(=O)n(-c2ccccc2)n1C (centres undefined)	x	x	x	n	x	x
Cc1ccccc1-n1c(O)c(C=Nc2ccc(N(C)C)cc2)c(=O)[nH]c1=O	n	n	n	n	n	n
O=C(COc1ccc(Cl)cc1)N1CCN(C/C=C/c2ccccc2)CC1	x	27	x	n	n	n
Cn1c[n+](C)cc1C(O)c1ccccc1 (centres undefined)	n	n	n	n	n	n
O=C(N/N=C1/CN2CCC1CC2)c1cc2ccccc2cc1O	x	37	x	n	n	n
Cn1nc(-c2ccc(OCC(=O)N3CCN(Cc4ccccc4)CC3)cc2)c2ccccc2c1=O	58	n	n	n	n	n
CC12CN3CC(C)(CN(C1)C3c1cccs1)C2O (centres undefined)	n	n	n	n	n	n
Cc1cccc(N2CCc3c2nc2ccccc2c3N)c1	n	34!	n	n	n	n
O=C(c1ccco1)C12CN3CN(CN(C3)C1)C2	x	n	n	n	n	n
CCCCCn1c(=O)c(C(=O)NCc2ccncc2)c(O)c2ccccc21	n	14	n	n	n	n
C=Cn1c(P(=S)(N2CCOCC2)N2CCOCC2)cc2c1CCCC2	n	n	n	n	n	n
O=C(c1ccccc1F)c1cn(CC(=O)N2CCOCC2)c2ccccc12	x	n	x	n	n	n
CC/C(=C\C=C\[C@@H]1C=C[C@@H]2CCC[C@H]2[C@@H]1C(=O)c1ccc[nH]1)[C@@H]1O[C@@H]([C@@H](C)C(=O)O)CC[C@@H]1C	x	15	x	x	12	38
CN(C)C1(c2nnnn2-c2ccc(Cl)cc2)CCCCC1	n	n	n	n	n	n
CCCCn1c(O)c(C(CC)=NCCc2ccccc2)c(=O)[nH]c1=O	n	n	99	n	n	n
CCCCCn1c(=O)c(C(=O)Nc2ccncc2)c(O)c2ccccc21	n	5.1	n	x	n	49
CC(/C=N/NC(=O)c1n[nH]c2c1CCC2)=C\c1ccccc1	x	23	x	n	n	46
CN(CCCCC(=O)/C=N/O)Cc1ccccc1 (tested in a mixture with another compound)	x	n	x	n	n	n
O=C(Cc1cccs1)N1CCC2(CC1)OCCO2	n	n	n	n	n	n
CN=C(SCc1cc2c(cc1Cl)OCO2)c1c(O)n(C)c(=O)n(C)c1=O	n	n	n	n	n	n
O=c1[nH]c(=O)n(CCC2=CCCCC2)c(O)c1C=NC1CCN(Cc2ccccc2)CC1	n	32	n	n	n	n

Screening results (PubChem BioAssay)
